ChEMBL document CHEMBL1121782, “New monofunctional reagents for DNA as possible agents for the photochemotherapy of psoriasis: derivatives of 4,5'-dimethylangelicin” (J Med Chem, 1981)
In brackets after ≈: the same amount, converted by molar mass.

Experiments:
[1] = Specific radioactivity of the compound.; type: ADME
[2] = species on record: Mus musculus; assay: Compound was evaluated for its ability to inhibit RNA synthesis in Ehrlich ascites tumor cells by irradiation (365 nM); type: functional
In short: (§1)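 Ehrlich ascites tumour cells in Hank's solution (2 × 10^7 cells/mL) irradiated on ice with UV-A (Philips HPW 125, 20 cm; 2.02 × 10^16 quanta/s on whole sample) with 1.9 × 10^-5 M compound. Then 2 × 10^6 cells incubated 15 min at 37 °C with 1 μCi [3H]thymidine (DNA) or [3H]uridine (RNA). TCA-insoluble counts as % of untreated; D50 = UV dose giving 50% inhibition; doses ≥duplicate.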

[3] = species on record: Mus musculus; assay: Compound was evaluated for its ability to inhibit DNA synthesis in Ehrlich ascites tumor cells by irradiation (365 nM); type: functional; in short: as §1
[4] = tested on: Nucleic Acid; assay: The compound was tested for its ability to bind to calf thymus DNA; type: nucleic-acid assay; details: Bos taurus
In short: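 Calf thymus DNA (hypochromicity over 40%) in water with 1.5 × 10-2 M NaCl and 1 × 10^-3 M EDTA, no irradiation. Ground-state binding by equilibrium dialysis or fluorimetric titration. r (ligand bound per nucleotide) and c (free ligand, mol/L) plotted per Scatchard. Intrinsic constant K and site size n fitted iteratively to McGhee–von Hippel by least squares until both changed by less than 1%.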

[5] = species on record: Mus musculus; assay: Compound was evaluated for its ability to inhibit RNA synthesis in Ehrlich ascites tumor cells by irradiation (365 nM),; type: functional
In short: (§2)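 Ehrlich ascites tumor cells in Hank's solution (2 × 10^7 cells/mL) irradiated on ice with 1.9 × 10^-5 M compound, Philips HPW 125 lamp at 20 cm (2.02 × 10^16 quanta/s incident). 2 × 10^6 cells then pulsed 15 min at 37 °C with 1 μCi [3H]thymidine (DNA) or [3H]uridine (RNA). Acid-insoluble counts taken as % of untreated cells. D50 is the UV-A dose giving 50% inhibition. Each dose run at least in duplicate.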

[6] = species on record: Mus musculus; assay: compound was evaluated for its ability to inhibit DNA synthesis in Ehrlich ascites tumor cells by irradiation (365 nM); type: functional; in short: as §2
[7] = Water solubility of the compound; type: ADME; details: for S: buffer; for solubility: water, read-out: S

| SMILES | Specific radioactivity [1] [Ci/M] | K [4] | S [7] [M l-1] | solubility [7] [µg/mL] | D50 [2] [quanta*10e-18] | D50 [3] [quanta*10e-18] | D50 [5] [quanta*10e-18] | D50 [6] [quanta*10e-18] |
| --- | --- | --- | --- | --- | --- | --- | --- | --- |
| O=c1ccc2ccc3occc3c2o1 [ANGELICIN] | 1.59 |  |  |  | 23.3 | 25 |  |  |
| COCc1c(C)oc2ccc3c(C)cc(=O)oc3c12 | 0.21 | 700 | 0.000056 | 15.3 (≈ 59.2 µM) |  |  | 13.8 | 22.7 |
| Cc1cc2c(ccc3c(C)cc(=O)oc32)o1 | 5.11 | 1400 | 3.7e-05 | 8 (≈ 37.3 µM) |  |  | 13.5 | 10.8 |

The next lines start with results.

| Specific radioactivity [1] [Ci/M] | K [4] | S [7] [M l-1] | solubility [7] [µg/mL] | SMILES | D50 [2] [quanta*10e-18] | D50 [3] [quanta*10e-18] | D50 [5] [quanta*10e-18] | D50 [6] [quanta*10e-18] |
| --- | --- | --- | --- | --- | --- | --- | --- | --- |
| 0.13 | 16300 | > 0.004 | > 1000 | Cc1oc2ccc3c(C)cc(=O)oc3c2c1CN.Cl |  |  | 100 | 100 |
| 0.13 | 1250 | 0.00007 | 17.1 (≈ 70 µM) | Cc1oc2ccc3c(C)cc(=O)oc3c2c1CO |  |  | 13.8 | 9.2 |
